The target in data set [1] is Glutamate receptor 3 (Homo sapiens) (UniProt P42263). The data set can be described thus: Inhibition of GluA3 receptor (unknown origin) expressed in Xenopus laevis oocytes assessed as inhibition of glutamate-induced current at 3 uM by two-electrode voltage clamp method; values are per cent of control. The settings on record: Oocyte.
Data set [2] deals with Glutamate receptor ionotropic, kainate 2 (Homo sapiens) (UniProt Q13002). Put plainly: Inhibition of GluK2 receptor (unknown origin) expressed in Xenopus laevis oocytes assessed as inhibition of glutamate-induced current at 3 uM by two-electrode voltage clamp method; values are per cent of control. The settings on record: Oocyte.
Glutamate receptor ionotropic, kainate 2 (Homo sapiens), sequence (Q13002 whole entry): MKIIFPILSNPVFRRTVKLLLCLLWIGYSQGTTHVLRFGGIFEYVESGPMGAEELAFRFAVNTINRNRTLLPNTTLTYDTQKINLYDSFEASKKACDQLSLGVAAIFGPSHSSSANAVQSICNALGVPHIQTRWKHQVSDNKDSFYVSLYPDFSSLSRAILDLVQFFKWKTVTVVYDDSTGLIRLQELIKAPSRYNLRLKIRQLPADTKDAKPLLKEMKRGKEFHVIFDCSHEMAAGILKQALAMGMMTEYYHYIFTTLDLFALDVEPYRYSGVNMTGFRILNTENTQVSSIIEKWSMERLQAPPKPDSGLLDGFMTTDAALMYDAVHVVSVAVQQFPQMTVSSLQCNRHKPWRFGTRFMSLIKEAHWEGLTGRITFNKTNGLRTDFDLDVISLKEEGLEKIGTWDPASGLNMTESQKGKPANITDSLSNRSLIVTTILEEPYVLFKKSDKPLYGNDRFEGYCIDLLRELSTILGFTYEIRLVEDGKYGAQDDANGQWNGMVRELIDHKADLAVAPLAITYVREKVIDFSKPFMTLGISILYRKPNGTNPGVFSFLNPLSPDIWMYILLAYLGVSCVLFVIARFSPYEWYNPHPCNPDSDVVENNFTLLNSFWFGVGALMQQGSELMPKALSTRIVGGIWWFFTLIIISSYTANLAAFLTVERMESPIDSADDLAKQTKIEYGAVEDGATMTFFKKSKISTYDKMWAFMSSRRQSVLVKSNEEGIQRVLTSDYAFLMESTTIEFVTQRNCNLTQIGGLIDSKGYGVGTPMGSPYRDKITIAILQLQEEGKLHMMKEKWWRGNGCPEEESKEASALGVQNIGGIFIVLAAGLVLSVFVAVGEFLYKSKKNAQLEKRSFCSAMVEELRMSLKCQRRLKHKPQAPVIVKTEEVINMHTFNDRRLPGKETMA
In data set [3] the target is Neuronal acetylcholine receptor; alpha3/beta4 (Homo sapiens) (UniProt P30926+P32297). The data set can be described thus: Inhibition of human nicotinic acetylcholine receptor subunit alpha-3 beta-4 expressed in Xenopus laevis oocytes assessed as inhibition of acetylcholine-induced current at 3 uM by two-electrode voltage clamp method; values are per cent of control. The note with it: Oocyte.

In data set [4] the test system is MDCK. Put plainly: Apparent permeability across basolateral to apical side in dog MDCK cells expressing MDR1 at 5 uM after 120 mins by LC-MS/MS analysis. It is filed as ADME, cell-based, Canis lupus familiaris. The note with it: 2 h. Put shortly: (§1)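 MDR1-MDCK monolayers grown to confluence on collagen-coated polycarbonate membranes. Assay buffer was HBSS with 10 mM HEPES and 15 mM glucose, pH 7.4, and the receiver side also held 1% BSA. Monolayers were dosed apically (A-to-B) or basolaterally (B-to-A) at 5 μM, 37 °C, 5% CO2. Donor and receiver were sampled at 120 min, in duplicate, by LC-MS/MS (ESI). Papp and percent recovery were calculated from receiver/donor concentrations.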

Data set [5] addresses Glutamate NMDA receptor; GRIN1/GRIN2A (Homo sapiens) (UniProt Q05586+Q12879). Put plainly: Inhibition of GluN1/GluN2A receptor (unknown origin) expressed in Xenopus laevis oocytes assessed as inhibition of glutamate/glycine-induced current at 3 uM by two-electrode voltage clamp method; values are per cent of control. The note with it: Oocyte.
Data set [6] concerns Liver microsomes. The data set can be described thus: Metabolic stability in human liver microsomes assessed as compound remaining at 1 uM after 20 mins by LC-MS/MS analysis. Format: ADME, Microsome. Put shortly: (§2)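 Human liver microsomes 0.5 mg/mL in 100 mM potassium phosphate pH 7.4 with 5 mM MgCl2 and 1 μM test compound. Preincubated 3 min at 37 °C, then started with 1 mM NADPH, with a testosterone control in parallel. Sampled at 0, 10, 20, 30 and 60 min and quenched in cold acetonitrile/water with formic acid and internal standard. Percent remaining by LC-MS/MS (MRM) versus time 0. t1/2 = 0.693/k from the ln-remaining slope; CLint = k/protein concentration.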

The target of data set [7] is Nicotinic acetylcholine receptor alpha1/beta1/gamma/delta (Mus musculus) (UniProt P04756+P09690+P02716+P04760). The data set can be described thus: Inhibition of mouse nicotinic acetylcholine receptor subunit alpha1beta1gammadelta expressed in Xenopus laevis oocytes assessed as inhibition of acetylcholine-induced current at 3 uM by two-electrode voltage clamp method; values are per cent of control. The settings on record: Oocyte.

The test system of data set [8] is Liver microsomes. The data set can be described thus: Metabolic stability in human liver microsomes assessed as compound remaining at 1 uM after 60 mins by LC-MS/MS analysis. It is filed as ADME, Microsome. The note with it: 1 h. An outline of the steps:
as §2

The nature of data set [9]: Aqueous solubility in DMSO buffer by nephelometric analysis. It is filed as physicochemical. The settings on record: oocyte recording buffer; in the assay text read “oocyte recording buffer” for “DMSO buffer”. Put shortly:
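Solubility measured by nephelometry in oocyte recording buffer: 90 mM NaCl, 1 KCl, 0.5 BaCl2, 0.005 EDTA, 10 HEPES, pH 7.4.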

The target in data set [10] is P2X purinoceptor 2 (Homo sapiens) (UniProt Q9UBL9). The data set can be described thus: Inhibition of human purinergic receptor P2X subunit-2 expressed in Xenopus laevis oocytes assessed as inhibition of ATP-induced current at 3 uM by two-electrode voltage clamp method; values are per cent of control. The note with it: Oocyte.
P2X purinoceptor 2 (Homo sapiens), sequence (Q9UBL9 whole entry): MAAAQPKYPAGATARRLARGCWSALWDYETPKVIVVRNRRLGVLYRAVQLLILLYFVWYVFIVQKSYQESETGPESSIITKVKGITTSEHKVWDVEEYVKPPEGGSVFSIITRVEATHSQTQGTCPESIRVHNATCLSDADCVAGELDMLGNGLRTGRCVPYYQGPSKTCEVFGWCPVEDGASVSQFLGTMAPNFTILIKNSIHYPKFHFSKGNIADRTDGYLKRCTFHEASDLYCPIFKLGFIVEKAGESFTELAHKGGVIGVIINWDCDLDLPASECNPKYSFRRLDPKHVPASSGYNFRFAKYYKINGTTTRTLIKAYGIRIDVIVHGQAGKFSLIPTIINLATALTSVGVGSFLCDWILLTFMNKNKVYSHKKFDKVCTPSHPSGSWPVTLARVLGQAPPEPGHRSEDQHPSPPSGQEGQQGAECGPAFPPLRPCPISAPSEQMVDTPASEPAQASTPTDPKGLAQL
Data set [11] concerns Liver microsomes. The data set can be described thus: Metabolic stability in human liver microsomes assessed as compound remaining at 1 uM after 30 mins by LC-MS/MS analysis. It is filed as ADME, Microsome. The settings on record: 0.5 h. Put shortly: as §2
Data set [12] has as its system MDCK. Put plainly: Permeability across basolateral to apical side in dog MDCK cells expressing MDR1 assessed as compound recovery at 5 uM after 120 mins by LC-MS/MS analysis. It is filed as ADME, cell-based, Canis lupus familiaris. The settings on record: 2 h. Put shortly:
as §1

In data set [13] the test system is MDCK. Put plainly: Apparent permeability across apical to basolateral side in dog MDCK cells expressing MDR1 at 5 uM after 120 mins by LC-MS/MS analysis. The note with it: 2 h. It is filed as ADME, cell-based, Canis lupus familiaris. An outline of the steps: as §1
For data set [14], the target named is Glutamate receptor 2 (Homo sapiens) (UniProt P42262). The data set can be described thus: Inhibition of GluA2 receptor (unknown origin) expressed in Xenopus laevis oocytes assessed as inhibition of glutamate-induced current at 3 uM by two-electrode voltage clamp method; values are per cent of control. The note with it: Oocyte.
Glutamate receptor 2 (Homo sapiens), sequence (P42262 whole entry): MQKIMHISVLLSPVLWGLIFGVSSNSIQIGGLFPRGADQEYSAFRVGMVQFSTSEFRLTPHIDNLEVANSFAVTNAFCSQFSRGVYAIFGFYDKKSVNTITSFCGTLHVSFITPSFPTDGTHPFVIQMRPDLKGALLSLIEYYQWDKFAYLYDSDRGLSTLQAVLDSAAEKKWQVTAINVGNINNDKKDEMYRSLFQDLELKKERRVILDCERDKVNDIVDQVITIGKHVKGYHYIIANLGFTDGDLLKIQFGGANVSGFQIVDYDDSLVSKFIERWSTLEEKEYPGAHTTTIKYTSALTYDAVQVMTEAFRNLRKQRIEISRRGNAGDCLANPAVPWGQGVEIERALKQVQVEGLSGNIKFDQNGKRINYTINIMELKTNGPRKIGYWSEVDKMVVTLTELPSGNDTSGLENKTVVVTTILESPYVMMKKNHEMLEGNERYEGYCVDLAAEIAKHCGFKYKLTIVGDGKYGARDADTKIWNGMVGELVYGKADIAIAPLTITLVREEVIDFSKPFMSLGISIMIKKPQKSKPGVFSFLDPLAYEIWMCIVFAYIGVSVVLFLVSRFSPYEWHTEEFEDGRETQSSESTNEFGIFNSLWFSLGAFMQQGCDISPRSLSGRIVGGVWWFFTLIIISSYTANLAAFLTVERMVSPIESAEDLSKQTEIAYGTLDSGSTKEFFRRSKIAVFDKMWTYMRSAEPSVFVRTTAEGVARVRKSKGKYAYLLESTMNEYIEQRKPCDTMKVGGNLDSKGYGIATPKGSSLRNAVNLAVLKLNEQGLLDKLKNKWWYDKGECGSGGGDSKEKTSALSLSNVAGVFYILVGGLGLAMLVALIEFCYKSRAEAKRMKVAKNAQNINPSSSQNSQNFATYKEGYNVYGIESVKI
The target in data set [15] is T1, Ionotropic glutamate receptor NMDA 1/2D (Homo sapiens) (UniProt Q05586+O15399). The data set can be described thus: Inhibition of GluN1/GluN2D receptor (unknown origin) expressed in Xenopus laevis oocytes assessed as inhibition of glutamate/glycine-induced current at 3 uM by two-electrode voltage clamp method; values are per cent of control. The note with it: Oocyte.

Data set [16] has as its target Neuronal acetylcholine receptor; alpha9/alpha10 (Homo sapiens) (UniProt Q9UGM1+Q9GZZ6). Put plainly: Inhibition of nicotinic acetylcholine receptor subunit alpha-9 alpha-10 (unknown origin) expressed in Xenopus laevis oocytes assessed as inhibition of acetylcholine-induced current at 3 uM by two-electrode voltage clamp method; values are per cent of control. The settings on record: Oocyte.

A further data set has as its target Histamine H2 receptor (Homo sapiens, UniProt P25021). Put plainly: Inhibition of histamine H2 receptor (unknown origin). Put shortly: (§3)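 Radioligand panel screening was run through the NIMH Psychoactive Drug Screening Program with compounds at 5 µM.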
Data set [17] relates to Liver microsomes. Put plainly: Intrinsic clearance in human liver microsomes measured per mg of protein at 1 uM by LC-MS/MS analysis. Format: ADME, Microsome. Put shortly:
as §2

Data set [18] concerns MDCK. Put plainly: Permeability across apical to basolateral side in dog MDCK cells expressing MDR1 assessed as compound recovery at 5 uM after 120 mins by LC-MS/MS analysis. It is filed as ADME, cell-based, Canis lupus familiaris. The settings on record: 2 h. Put shortly: as §1
Data set [19] addresses 5-hydroxytryptamine receptor 3A (Homo sapiens) (UniProt P46098). The data set can be described thus: Inhibition of serotonin 5-HT3A receptor (unknown origin) expressed in Xenopus laevis oocytes assessed as inhibition of serotonin-induced current at 3 uM by two-electrode voltage clamp method; values are per cent of control. The note with it: Oocyte.
Data set [20] deals with 5-hydroxytryptamine receptor 1E (Homo sapiens, UniProt P28566). The data set can be described thus: Inhibition of 5HT1E receptor (unknown origin). Put shortly:
as §3

The target of data set [21] is T1, Ionotropic glutamate receptor NMDA 1/2D (Homo sapiens). The settings on record: Oocyte, 1 uM.
The species named for data set [22] is Homo sapiens. The data set can be described thus: Inhibition of GluN2D receptor A752V mutant (unknown origin).
Data set [23] is filed under the species Homo sapiens. The data set can be described thus: Inhibition of GluN2D receptor Q801Y mutant (unknown origin).
Data set [24] deals with T1, Ionotropic glutamate receptor NMDA 1/2D (Homo sapiens). The settings on record: Oocyte, 1 uM. The source holds these as a separate data set.
The target of another data set is Mu-type opioid receptor (Homo sapiens, UniProt P35372). Put plainly: Inhibition of mu-type opioid receptor (unknown origin). Put shortly: as §3
Mu-type opioid receptor, sequence (P35372 whole entry): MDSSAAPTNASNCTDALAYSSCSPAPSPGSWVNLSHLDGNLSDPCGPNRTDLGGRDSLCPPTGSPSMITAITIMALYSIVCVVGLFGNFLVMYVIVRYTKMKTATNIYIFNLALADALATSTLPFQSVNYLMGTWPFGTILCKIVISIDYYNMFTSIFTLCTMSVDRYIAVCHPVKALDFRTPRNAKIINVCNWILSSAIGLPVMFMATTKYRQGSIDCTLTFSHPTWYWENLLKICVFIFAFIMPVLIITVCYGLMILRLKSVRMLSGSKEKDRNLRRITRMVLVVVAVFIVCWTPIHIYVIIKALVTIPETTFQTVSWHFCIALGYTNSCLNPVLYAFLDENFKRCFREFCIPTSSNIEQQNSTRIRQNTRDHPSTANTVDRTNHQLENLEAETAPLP

Calls of active or inactive are those of the source. No cut-off for these calls is given here.

Glutamate receptor 3 (Homo sapiens), sequence (P42263 whole entry): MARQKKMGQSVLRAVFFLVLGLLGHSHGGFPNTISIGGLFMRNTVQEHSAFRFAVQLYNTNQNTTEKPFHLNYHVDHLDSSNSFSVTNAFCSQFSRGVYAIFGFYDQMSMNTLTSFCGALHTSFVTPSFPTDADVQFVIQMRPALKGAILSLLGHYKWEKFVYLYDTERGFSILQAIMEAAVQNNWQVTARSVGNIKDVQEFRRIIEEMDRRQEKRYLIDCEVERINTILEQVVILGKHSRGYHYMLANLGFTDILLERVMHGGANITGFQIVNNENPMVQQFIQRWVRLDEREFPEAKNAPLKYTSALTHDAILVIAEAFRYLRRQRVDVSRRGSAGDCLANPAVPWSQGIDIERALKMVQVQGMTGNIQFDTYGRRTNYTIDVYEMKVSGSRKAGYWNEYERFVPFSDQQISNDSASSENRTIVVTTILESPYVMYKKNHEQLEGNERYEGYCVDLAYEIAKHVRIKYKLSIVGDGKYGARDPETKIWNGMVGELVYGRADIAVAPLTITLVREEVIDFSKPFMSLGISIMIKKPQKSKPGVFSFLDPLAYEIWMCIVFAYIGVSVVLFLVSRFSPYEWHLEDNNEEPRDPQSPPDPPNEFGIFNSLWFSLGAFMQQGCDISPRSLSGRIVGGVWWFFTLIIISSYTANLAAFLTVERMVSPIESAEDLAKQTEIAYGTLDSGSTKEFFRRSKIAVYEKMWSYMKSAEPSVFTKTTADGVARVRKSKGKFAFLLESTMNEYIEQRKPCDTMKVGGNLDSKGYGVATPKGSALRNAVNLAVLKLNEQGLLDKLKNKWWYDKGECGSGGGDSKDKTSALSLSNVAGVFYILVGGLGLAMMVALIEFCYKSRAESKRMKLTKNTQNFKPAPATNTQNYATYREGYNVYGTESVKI
5-hydroxytryptamine receptor 3A (Homo sapiens), sequence (P46098 whole entry): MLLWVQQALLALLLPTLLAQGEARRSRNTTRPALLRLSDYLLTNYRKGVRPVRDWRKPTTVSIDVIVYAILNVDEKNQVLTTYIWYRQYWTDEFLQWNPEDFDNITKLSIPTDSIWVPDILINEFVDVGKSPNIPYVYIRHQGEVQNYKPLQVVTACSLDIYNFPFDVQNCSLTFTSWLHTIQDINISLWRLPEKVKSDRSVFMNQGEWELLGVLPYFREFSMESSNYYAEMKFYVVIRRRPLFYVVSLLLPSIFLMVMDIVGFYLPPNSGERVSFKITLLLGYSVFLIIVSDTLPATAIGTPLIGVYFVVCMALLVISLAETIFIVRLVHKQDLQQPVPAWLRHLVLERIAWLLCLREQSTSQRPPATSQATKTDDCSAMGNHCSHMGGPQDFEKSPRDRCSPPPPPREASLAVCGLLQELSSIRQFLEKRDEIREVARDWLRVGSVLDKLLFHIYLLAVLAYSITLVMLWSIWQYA
Histamine H2 receptor, sequence (P25021 whole entry): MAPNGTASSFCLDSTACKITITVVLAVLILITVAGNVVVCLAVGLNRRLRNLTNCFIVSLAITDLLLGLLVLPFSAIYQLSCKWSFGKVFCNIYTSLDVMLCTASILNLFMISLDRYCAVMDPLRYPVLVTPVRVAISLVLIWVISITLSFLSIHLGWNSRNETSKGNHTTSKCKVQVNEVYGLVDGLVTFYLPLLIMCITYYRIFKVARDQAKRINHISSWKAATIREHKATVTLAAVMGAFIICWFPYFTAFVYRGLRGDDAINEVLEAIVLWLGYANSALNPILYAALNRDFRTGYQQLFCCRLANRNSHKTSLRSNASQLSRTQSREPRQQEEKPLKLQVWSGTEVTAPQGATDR
5-hydroxytryptamine receptor 1E, sequence (P28566 whole entry): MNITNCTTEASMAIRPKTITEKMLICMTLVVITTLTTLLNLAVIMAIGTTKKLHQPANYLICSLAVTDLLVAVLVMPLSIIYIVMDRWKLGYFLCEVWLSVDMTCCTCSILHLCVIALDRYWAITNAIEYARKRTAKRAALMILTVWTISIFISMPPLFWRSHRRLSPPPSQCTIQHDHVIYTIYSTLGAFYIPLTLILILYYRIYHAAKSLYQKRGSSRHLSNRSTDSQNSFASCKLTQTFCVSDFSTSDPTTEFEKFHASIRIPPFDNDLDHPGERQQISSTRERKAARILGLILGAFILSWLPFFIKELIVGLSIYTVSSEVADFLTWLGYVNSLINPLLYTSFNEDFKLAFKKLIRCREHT

Consider `O=C(O)CCC(=O)N1N=C(c2c(-c3ccc(Cl)cc3)c3ccccc3[nH]c2=O)CC1c1ccc(Cl)cc1` (racemic), for which the residual activity in [1] is 99%; in data set [2], 97%; in data set [3] it was 77%; in [5], 89%; in data set [7] it was 94%; in data set [10], 113%. For the same compound, the residual activity in [14] was 98%; in data set [15], 14%; in data set [16], 67%; in data set [19], 95%. Further, the apparent permeability (Papp) in the data set on MDCK [4] is 25.6 ×10⁻⁶ cm/s; in the data set with MDCK [13] it was 0.47 ×10⁻⁶ cm/s. Besides, the Stability in the data set with Liver microsomes [6] turned out to be 100%; with Liver microsomes [8], 86%; with Liver microsomes [11] it was 115%. The kinetic solubility in data set [9] is greater than 80 µM. For the same compound, the Drug recovery with MDCK [12] is given as 76%; with MDCK [18], 73%. Besides, at Histamine H2 receptor, the inhibitory constant (Ki) is greater than 10 µM. In the data set with Liver microsomes [17], this compound returned a CLint of less than 20 µL/min/mg.

Turning to `O=C(O)/C=C/C(=O)N1N=C(c2c(-c3ccc(Br)cc3)c3ccccc3[nH]c2=O)CC1c1ccc(Cl)cc1` (racemic), the residual activity turned out to be 100% in [1]; 4.9% in data set [21]; 97% in data set [2]; 87% in data set [3]; 89% in [5]; 98% in data set [7]. For the same compound, the residual activity in data set [10] stood at 100%; in data set [14] it was 96%; in [15], 14%; in data set [24], 4.8%; in data set [16], 72%; in data set [19] it was 95%. The Ki (in data set [20]; at Mu-type opioid receptor) was greater than 10 µM in each case. For the same compound, the inhibition entry in the data set filed under Homo sapiens [22] and in the data set filed under Homo sapiens [23] was “inactive” throughout.

(Values after ChEMBL document CHEMBL2424574, “Structure-activity relationships and pharmacophore model of a noncompetitive pyrazoline containing class of GluN2C/GluN2D selective antagonists” (J Med Chem, 2013).)
